According to ChEMBL document CHEMBL1275600, “Prophylactic activity of intramuscular peramivir in mice infected with a recombinant influenza A/WSN/33 (H1N1) virus containing the H274Y neuraminidase mutation” (Antimicrob Agents Chemother, 2010):
Activity calls are given as the source filed them. The calls are words filed in the database; no cut-off is given here.

What was measured:
Influenza A virus [1] = assay: Antiviral activity against oseltamivir-resistant Influenza A/WSN/33 (H1N1) virus expressing neuraminidase H274Y mutant gene infected in BALB/c mouse assessed as survival of mouse at 45 mg/kg, im administered as single dose; assay type: functional, organism-based; design: dose 45 mg/kg; conditions: A/WSN/1933(H1N1)
Outline: (§1)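 Male BALB/c mice, 6–8 weeks old and 20–25 g, were randomized by weight, 4 per cage, in groups of 12. Drug at 50 mg/ml in saline buffered to pH 3.0 was given by IM hip injection, first dose 1 h before challenge. Mice were infected intranasally under isoflurane with 8 × 10^3 PFU of cell-grown recombinant virus in 30 μl PBS. Mortality was recorded daily for 14 days.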

Influenza A virus [2] = assay: Antiviral activity against oseltamivir-resistant Influenza A/WSN/33 (H1N1) virus expressing neuraminidase H274Y mutant gene infected in BALB/c mouse assessed as survival of mouse at 90 mg/kg, im administered as single dose; assay type: functional, organism-based; design: dose 90 mg/kg; conditions: A/WSN/1933(H1N1); outline: as §1
Influenza A virus [3] = assay: Antiviral activity against oseltamivir-resistant Influenza A/WSN/33 (H1N1) virus expressing neuraminidase H274Y mutant gene infected in BALB/c mouse assessed as survival of mouse at 45 mg/kg, im once daily for 5 days; assay type: functional, organism-based; design: dose 45 mg/kg; conditions: A/WSN/1933(H1N1); outline: as §1
Mus musculus [4] = assay: Toxicity against oseltamivir-resistant Influenza A/WSN/33 (H1N1) virus expressing neuraminidase H274Y mutant gene infected BALB/c mouse assessed as weight loss at 45 mg/kg, im administered as single dose and measured after 6 days; assay type: organism-based; design: dose 45 mg/kg, route intramuscular; conditions: in vivo, 144 h
Outline: (§2)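 Male BALB/c mice, groups of 12, received IM drug at 50 mg/ml in pH 3.0 buffered saline, starting 1 h before intranasal infection with 8 × 10^3 PFU of recombinant virus. Body weight was monitored daily for 14 days. Mean weight loss was compared across regimens by one-way ANOVA, with uninfected PBS-treated mice as reference.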

Mus musculus [5] = assay: Toxicity against oseltamivir-resistant Influenza A/WSN/33 (H1N1) virus expressing neuraminidase H274Y mutant gene infected BALB/c mouse assessed as weight loss at 90 mg/kg, im administered as single dose and measured after 14 days; assay type: organism-based; design: dose 90 mg/kg, route intramuscular; conditions: in vivo, 336 h; outline: as §2
Mus musculus [6] = assay: Toxicity against oseltamivir-resistant Influenza A/WSN/33 (H1N1) virus expressing neuraminidase H274Y mutant gene infected BALB/c mouse assessed as weight loss at 45 mg/kg, im once daily for 5 days measured after 14 days; assay type: organism-based; design: dose 45 mg/kg, route intramuscular; conditions: in vivo, 336 h; outline: as §2
Influenza A virus [7] = assay: Antiviral activity against oseltamivir-resistant Influenza A/WSN/33 (H1N1) virus expressing neuraminidase H274Y mutant gene infected in BALB/c mouse assessed as log reduction in lung viral titer at 45 mg/kg, im administered as single dose and measured after 4 days; assay type: functional, A/WSN/1933(H1N1); conditions: route intramuscular
Outline: (§3)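 Male BALB/c mice received IM drug at 50 mg/ml in pH 3.0 buffered saline, starting 1 h before intranasal infection with 8 × 10^3 PFU of recombinant virus. Subgroups of 4 were sacrificed on day 4. Lungs were homogenized in 2 ml PBS with antibiotics and spun at 600 × g for 10 min. Supernatants were plaque-titrated on MDBK cells in triplicate. Comparison to untreated infected mice used a two-tailed unpaired t test.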

Influenza A virus [8] = assay: Antiviral activity against oseltamivir-resistant Influenza A/WSN/33 (H1N1) virus expressing neuraminidase H274Y mutant gene infected in BALB/c mouse assessed as log reduction in lung viral titer at 90 mg/kg, im administered as single dose and measured after 4 days; assay type: functional, A/WSN/1933(H1N1); conditions: route intramuscular; outline: as §3
Influenza A virus [9] = assay: Antiviral activity against oseltamivir-resistant Influenza A/WSN/33 (H1N1) virus expressing neuraminidase H274Y mutant gene infected in BALB/c mouse assessed as log reduction in lung viral titer at 45 mg/kg, im once daily for 5 days; assay type: functional, A/WSN/1933(H1N1); conditions: route intramuscular; outline: as §3

## CCC(CC)[C@H](NC(C)=O)[C@@H]1[C@H](O)[C@@H](C(=O)O)C[C@H]1NC(=N)N [PERAMIVIR ANHYDROUS]
Influenza A virus [1]
  Activity: inactive
Influenza A virus [2]
  Activity: inactive
Influenza A virus [3]
  Activity: inactive
Mus musculus [4]
  Activity: Toxic
Mus musculus [5]
  Activity: Non-toxic
Mus musculus [6]
  Activity: Non-toxic
Influenza A virus [7]
  FC: 1.5
Influenza A virus [8]
  FC: 1.5
Influenza A virus [9]
  FC: 1.5
